According to ChEMBL document CHEMBL1122439 (J Med Chem, 1983):
The source made the active and inactive calls. The rule behind the calls is not given here.

Legend:
[1] = test system: Canis familiaris; test: % Inhibition of acid output in dogs at a dose of 5.0 mg/kg administered intravenously; format: functional; details: Canis lupus familiaris, route intravenous
Outline: (§1)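 Dogs with chronic gastric fistula; gastric acid secretion evoked by maximal stimulating histamine dose (64 μg/kg, sc). Test agent given intravenously, or intragastrically via fistula for peroral dosing; percent inhibition of acid output recorded at the stated single dose.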

[2] = target: Histamine H2 receptor (Cavia porcellus) (UniProt P47747); test: Evaluated in vitro for Histamine H2 receptor inhibition using the dimaprit stimulated chronotropic response of the guinea pig atrium; inact means inactive at 8 x 10 -8 M; format: tissue-based; details: Cardiac atrium, in the assay text read “8 x 10 -5 M” for “8 x 10 -8 M”
Outline: (§2)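 Isolated guinea pig atria; chronotropic response to rising concentrations of H2 agonist dimaprit (10⁻⁷–10⁻⁴ M) in presence of test agent; three to four atria per test concentration; -log K_I = log(ED50 dose ratio − 1) − log(drug dose).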

[3] = pKa of heterocyclic component measured as proton gained; format: physicochemical
Outline: (§3)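 Potentiometric titration in water with glass electrodes; heterocycle pKa taken as proton gained, urea-component pKa as proton lost; method upper limit pKa 11.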

[4] = test system: Canis familiaris; test: Effective dose administarted perorally required for 50 % inhibition of acid output in dogs; format: functional; details: Canis lupus familiaris, po
[5] = test system: Canis familiaris; test: % Inhibition of acid output in dogs at a dose of 20 mg/kg administered perorally; format: functional; details: Canis lupus familiaris, route oral; outline: as §1
[6] = target: Histamine H2 receptor (Cavia porcellus, UniProt P47747); test: Evaluated in vitro for Histamine H2 receptor inhibition using the dimaprit stimulated chronotropic response of the guinea pig atrium; format: tissue-based, Cardiac atrium; outline: as §2
[7] = test system: Canis familiaris; test: % Inhibition of acid output in dogs at a dose of 0.03 mg/kg administered intravenously; format: functional; details: Canis lupus familiaris, route intravenous; outline: as §1
[8] = test system: Canis familiaris; test: % Inhibition of acid output in dogs at a dose of 10 mg/kg administered perorally; format: functional; details: Canis lupus familiaris, route oral; outline: as §1
[9] = test system: Canis familiaris; test: Effective dose administarted intravenously required for 50 % inhibition of acid output in dogs; value may range from 0.01-0.02; format: functional; details: Canis lupus familiaris, iv
[10] = test system: Canis familiaris; test: Effective dose administarted intravenously required for 50 % inhibition of acid output in dogs; Value may range from 0.01-0.03; format: functional; details: Canis lupus familiaris, iv
[11] = test system: Canis familiaris; test: Effective dose administarted perorally required for 50 % inhibition of acid output in dogs; value may range from 0.7-10.9; format: functional; details: Canis lupus familiaris, po
[12] = pKa of urea component measured as proton lost reference pKa for the 3,4 diaminothiadiazole 1-oxide is ~11 in water; format: physicochemical; details: buffer; outline: as §3
[13] = test system: Canis familiaris; test: % Inhibition of acid output in dogs at a dose of 3.0 mg/kg administered intravenously; format: functional; details: Canis lupus familiaris, route intravenous; outline: as §1
[14] = test system: Canis familiaris; test: Effective dose administarted intravenously required for 50 % inhibition of acid output in dogs; value may range from 0.15-0.18; format: functional; details: Canis lupus familiaris, iv
[15] = test system: Canis familiaris; test: Effective dose administarted intravenously required for 50 % inhibition of acid output in dogs; value may range from 0.01-0.08; format: functional; details: Canis lupus familiaris, iv

Chain of Histamine H2 receptor (P47747 whole entry): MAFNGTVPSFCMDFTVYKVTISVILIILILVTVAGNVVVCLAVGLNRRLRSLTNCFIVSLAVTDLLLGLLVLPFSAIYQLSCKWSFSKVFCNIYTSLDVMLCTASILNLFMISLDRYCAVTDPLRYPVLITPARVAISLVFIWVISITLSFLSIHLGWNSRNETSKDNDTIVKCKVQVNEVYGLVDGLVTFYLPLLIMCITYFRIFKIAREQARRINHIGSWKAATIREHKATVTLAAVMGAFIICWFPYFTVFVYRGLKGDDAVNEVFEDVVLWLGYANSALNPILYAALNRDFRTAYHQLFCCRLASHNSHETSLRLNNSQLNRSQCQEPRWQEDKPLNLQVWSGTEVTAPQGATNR
Chain of Histamine H2 receptor (Cavia porcellus) (P47747 whole entry): as above

pKa [3]	Ki [6] [nM]	Compound	inhibition in vivo at 5 mg/kg [1] [%]	inhibition in vivo at 0.03 mg/kg [7] [%]	inhibition in vivo at 10 mg/kg [8] [%]	other results
–	15800	CN/C(=C\[N+](=O)[O-])Nc1cccc(-c2[nH]cnc2C)c1	28	–	–	inhibition in vivo at 20 mg/kg [5]: 54%
–	398	CNc1n[s+]([O-])nc1Nc1cccc(-c2csc(N=C(N)N)n2)c1 (configuration not stated)	–	85	21	ED50 [9]: 0.017 mg/kg
6	200	CN/C(=C/[N+](=O)[O-])Nc1cccc(-c2csc(N=C(N)N)n2)c1	–	59	70	pKa [12]: 9.2
6.2	316	N=C(N)Nc1nc(-c2cccc(Nc3n[s+]([O-])nc3N)c2)cs1 (configuration not stated)	–	58	31	pKa [12]: 8.9; ED50 [15]: 0.02 mg/kg
–	794	Cc1[nH]cnc1-c1cccc(Nc2n[s+]([O-])nc2N)c1 (configuration not stated)	5	–	–	inhibition in vivo at 20 mg/kg [5]: 1%
–	39800	CNC(=NC#N)Nc1cccc(-c2nc[nH]c2C)c1	48	–	–	–

The remaining lines, values behind:

Compound	pKa [3]	Ki [6] [nM]	inhibition in vivo at 5 mg/kg [1] [%]	inhibition in vivo at 0.03 mg/kg [7] [%]	inhibition in vivo at 10 mg/kg [8] [%]	other results
C/N=C(\NC#N)Nc1ccccc1-c1[nH]cnc1C	–	–	4	–	–	-Log Ki [2]: inactive
CN/C(=N\CCSCc1nc[nH]c1C)NC#N [CIMETIDINE]	6.4	–	–	–	–	ED50 [4]: 2.86 mg/kg
C/N=C(\NC#N)Nc1cccc(-c2csc(N=C(N)N)n2)c1	6.2	316	–	79	73	ED50 [10]: 0.02 mg/kg; ED50 [11]: 2.81 mg/kg
CN/C(=C\[N+](=O)[O-])Nc1ccc(-c2csc(N=C(N)N)n2)cc1	6.2	31600	–	–	–	pKa [12]: 9.7; inhibition in vivo at 3 mg/kg [13]: 55%
CNC(=NCCSCc1csc(N=C(N)N)n1)NC#N [TIOTIDINE]	7.1	–	–	–	–	ED50 [14]: 0.16 mg/kg; ED50 [4]: 0.12 mg/kg
C/N=C(\NC#N)Nc1ccc(-c2[nH]cnc2C)cc1	–	–	0	–	–	-Log Ki [2]: inactive
